{
  "source": "paper PMC6030701",
  "about": "(EMBO Reports, 2018)",
  "key": {"[1]": {"molecular_target": "T1, MSP domain of MOSPD2 (Homo sapiens, UniProt Q8NHP6)", "T1 sequence (Q8NHP6 282-490)": "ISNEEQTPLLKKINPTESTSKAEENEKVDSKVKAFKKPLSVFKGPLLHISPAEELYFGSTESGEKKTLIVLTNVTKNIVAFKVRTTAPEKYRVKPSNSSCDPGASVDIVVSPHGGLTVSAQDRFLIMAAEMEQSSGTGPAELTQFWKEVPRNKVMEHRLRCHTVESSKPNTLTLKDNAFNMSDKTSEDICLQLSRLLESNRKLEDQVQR", "assay": "Liposome aggregation", "format": "biochemical", "settings": "DLS, 25°C"}, "[2]": {"test_system": "RD/LD mutant MSP domain of MOSPD2", "assay": "Liposome aggregation", "format": "biochemical", "settings": "DLS, 25°C, FFAT peptide 380 nM, RD/LD mutant MSP 760 nM"}, "[3]": {"molecular_target": "the molecule itself", "assay": "SEC"}, "[4]": {"test_system": "STARD3", "assay": "MSP domain pull-down, STARD3", "format": "binding", "settings": "6His MSP on NTA-Ni2+ resin, HeLa/STARD3 protein extract, Western blot", "procedure,_shortened": "(§1)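 6His-tagged MSP domain (residues 282–490), from E. coli BL21 DE3 (1 mM IPTG, 20°C, 16 h), purified on Ni-NTA and by gel filtration. HeLa stable-line extract in PDB2 incubated 2.5 h, 4°C. Laemmli elution; blotted for STARD3, His, actin.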"}, "[5]": {"test_system": "STARD3 FA/YA", "assay": "MSP domain pull-down, STARD3 FA/YA mutant", "format": "binding", "settings": "6His MSP on NTA-Ni2+ resin, HeLa/STARD3 FA/YA protein extract, Western blot", "procedure,_shortened": "as §1"}},
  "data": [
    {"molecule": "WCSGKGDMSDEDDENEFFDAPEIITMPENLGH [FFAT‐containing peptide]", "values": [
      {"measurement": "size of liposome aggregates at end of kinetics", "setting": "[1]; FFAT peptide 380 nM, MSP MOSPD2 WT 760 nM", "result": "479 ± 87", "unit": "nm"},
      {"measurement": "size of free liposomes", "setting": "[1]; size distribution analysis", "result": "97 ± 15", "unit": "nm"},
      {"measurement": "liposome aggregation", "setting": "[2]", "result": "no aggregation was observed"}
    ]},
    {"molecule": "MSP domain and coiled‐coil of VAP‐A [8–212], wild type (domain or fragment, human, UniProt Q9P0L0 8-212, looked up) MAKHEQILVLDPPTDLKFKGPFTDVVTTNLKLRNPSDRKVCFKVKTTAPRRYCVRPNSGIIDPGSTVTVSVMLQPFDYDPNEKSKHKFMVQTIFAPPNTSDMEAVWKEAKPDELMDSKLRCVFEMPNENDKLNDMEPSKAVPLNASKQDGPMPKPHSVSLNDTETRKLMEECKRLQGEMMKLSEENRHLRDEGLRLRKVAHSDKP", "values": [
      {"measurement": "stoichiometry N", "setting": "[3]", "result": 2}
    ]},
    {"molecule": "wild‐type MSP domain of MOSPD2: recombinant MSP domain of MOSPD2 [282–490], expressed in E. coli (protein, left off: 6His, C-terminal, kept) ISNEEQTPLLKKINPTESTSKAEENEKVDSKVKAFKKPLSVFKGPLLHISPAEELYFGSTESGEKKTLIVLTNVTKNIVAFKVRTTAPEKYRVKPSNSSCDPGASVDIVVSPHGGLTVSAQDRFLIMAAEMEQSSGTGPAELTQFWKEVPRNKVMEHRLRCHTVESSKPNTLTLKDNAFNMSDKTSEDICLQLSRLLESNRKLEDQVQR", "values": [
      {"measurement": "interaction with STARD3", "setting": "[4]", "result": "interacted specifically with STARD3"},
      {"measurement": "interaction with STARD3 FA/YA", "setting": "[5]", "result": "not with the STARD3 FA/YA mutant"}
    ]}
  ]
}
